Read-outs that look alike come from different tables or passages of the source.

The subject of data set [1] is 2C19. Particulars: 10 μM NBN; corresponding probe reaction; ref Linder et al., 2009; cited from earlier work.
The subject of data set [2] is 3A4. The conditions noted are these: 1 μM ketoconazole; corresponding probe reaction; ref Linder et al., 2009; cited from earlier work.
Data set [3] concerns the target CYP 2C19 (Homo sapiens, UniProt P33261). Briefly: Incubation of D or DA with recombinant human CYP 2C19. Type of data set: in vitro ADME. The conditions noted are these: for conversion to DOH or metabolites by 2C19 in the absence of NADPH: incubated in the absence of NADPH; for average velocity of 2C19 in the first 10 minutes: recombinant 2C19, substrate 6 μM.
Data set [4] concerns the target CYP 3A4 (Homo sapiens, UniProt P08684). Briefly: Incubation of D or DA with recombinant human CYP 3A4. Type of data set: in vitro ADME. The conditions noted are these: recombinant 3A4; substrate 6 μM.
Data set [5] has as its system human liver microsome (HLM). Briefly: In vitro metabolism in human liver microsomes. It counts as in vitro ADME. Particulars: substrate 6 μM, 60 minutes; for effect of NBN and ketoconazole together on metabolism by HLM: 10 μM NBN + 2 μM ketoconazole. The method in brief: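 Human liver microsomes at 1 mg/mL in 50 mM potassium phosphate (pH 7.4) with 1 mM NADPH and 6 μM substrate; final methanol 0.5% (v/v). Inhibitors came from DMSO stocks (DMSO at most 0.5% v/v). NBN at 10 μM and ketoconazole at 2 μM were added with the substrate. Incubated at 37°C for 1 hour, then extracted and quantitated. Three or more independent experiments.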
A general note: Microsomes from liver hold many membrane-bound enzymes, among them those of drug oxidation.

Data set [6] is classed as in vivo. Particulars: mice, ABT vs. no ABT.
The format of data set [7] is in vivo, human.
The conditions of data set [8]: ref Zhang et al., 2015, cited from earlier work.
The conditions of data set [9]: rats; ref Song et al., 2011; cited from earlier work.
The conditions of data set [10]: rats, ref Li et al., 2013b, cited from earlier work.

Chain of CYP 2C19 (P33261 whole entry): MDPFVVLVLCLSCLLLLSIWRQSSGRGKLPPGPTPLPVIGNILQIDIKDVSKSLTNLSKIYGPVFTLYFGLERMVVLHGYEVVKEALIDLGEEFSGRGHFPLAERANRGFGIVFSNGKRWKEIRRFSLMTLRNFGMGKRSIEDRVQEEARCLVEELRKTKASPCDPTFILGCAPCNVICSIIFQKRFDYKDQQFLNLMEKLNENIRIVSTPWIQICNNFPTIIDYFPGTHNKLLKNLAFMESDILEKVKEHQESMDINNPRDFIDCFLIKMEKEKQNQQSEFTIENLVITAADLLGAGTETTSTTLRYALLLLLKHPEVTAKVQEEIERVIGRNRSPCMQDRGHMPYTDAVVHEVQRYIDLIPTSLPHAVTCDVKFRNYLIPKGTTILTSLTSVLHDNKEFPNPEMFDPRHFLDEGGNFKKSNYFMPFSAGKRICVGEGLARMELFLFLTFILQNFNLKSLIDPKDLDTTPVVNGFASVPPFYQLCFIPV
Chain of CYP 3A4 (P08684 whole entry): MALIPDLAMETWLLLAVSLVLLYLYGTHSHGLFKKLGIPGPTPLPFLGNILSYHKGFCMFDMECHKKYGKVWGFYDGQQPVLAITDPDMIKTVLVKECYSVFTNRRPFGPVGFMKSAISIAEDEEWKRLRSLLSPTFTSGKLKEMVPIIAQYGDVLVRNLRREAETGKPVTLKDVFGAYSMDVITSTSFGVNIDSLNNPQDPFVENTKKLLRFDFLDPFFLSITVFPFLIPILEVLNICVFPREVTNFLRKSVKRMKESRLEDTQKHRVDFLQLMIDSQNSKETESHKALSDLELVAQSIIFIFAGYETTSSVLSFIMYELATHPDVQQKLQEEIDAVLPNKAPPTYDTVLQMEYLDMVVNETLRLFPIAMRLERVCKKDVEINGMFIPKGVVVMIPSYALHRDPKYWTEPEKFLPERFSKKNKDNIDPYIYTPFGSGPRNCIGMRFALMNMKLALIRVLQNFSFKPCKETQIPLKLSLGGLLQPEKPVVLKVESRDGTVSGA

Consider `CCC1(c2ccccc2)NC(=O)N(Cc2ccccc2)C1=O` (single isomer, unassigned; (+)) [NBN, (+)-N-3-benzylnirvanol], for which the “inhibition of 2C19 activity in HLM” value in data set [1] is recorded as 55%.

`CC(=O)N1CCN(c2ccc(OCC3COC(Cn4ccnc4)(c4ccc(Cl)cc4Cl)O3)cc2)CC1` (centres unmarked) [ketoconazole]: the “inhibition of 3A4 activity in HLM” value in data set [2] is reported as 59%.

In the case of `C/C=C(/C)C(=O)O[C@H]1Cc2cc3ccc(=O)oc3cc2OC1(C)C` [DA, decursinol angelate], in data set [3], the “conversion to DOH or metabolites by 2C19 in the absence of NADPH” value was “not able to convert” and the “average velocity of 2C19 in the first 10 minutes” value is reported as 60 pmol D or DA per minute per pmol CYP. The “average velocity of 3A4 in the first 10 minutes” value in [4] is recorded as 5 pmol per minute per pmol CYP. Besides, the “effect of 3A4 inhibitor ketoconazole (KCZ) on metabolism by HLM” value in data set [5] (2 μM ketoconazole, 1 mg/mL HLM) is “greater extent of inhibition of DA conversion to DOH and metabolite N8”. For the same compound, the “effect of NBN and ketoconazole together on metabolism by HLM” value in data set [5] was “additive manner”. Moreover, in data set [6] (1 hour after D/DA dose), the “increase of plasma level by ABT pretreatment” value (from here on “increase of plasma level”) is 30 fold and the “increase of prostate content by ABT pretreatment” value (from here on “increase of prostate content”) worked out at 18 fold. In addition, in [6] (2 hours after D/DA dose), the “increase of plasma level” value is listed as 30 fold and the “increase of prostate content” value stood at 48 fold. In addition, the “effect of 2C19*17 allele on plasma AUC0–48h” value in data set [7] (human subjects by CYP SNP genotype) is given as “trend of gene-dose effect”. In data set [7] (human subjects, Kruskal-Wallis test, p<0.05), the “plasma AUC0–48h compared among three racial groups (Caucasian, Hispanic, Asian)” value is recorded as “statistically different among three groups”. Further, in data set [8] (healthy human subjects, single dose), the “variation in the Cmax and AUC0–48h among subjects” value is listed as no more than 60 fold.

`CC1(C)Oc2cc3oc(=O)ccc3cc2C[C@@H]1O` [DOH, decursinol]: in data set [6] (1 hour after D/DA dose), the “increase of plasma level” value is given as 1.5–2 fold and the “increase of prostate content” value is recorded as 1.5–2 fold. Also, in [6] (2 hours after D/DA dose), the “increase of plasma level” value is given as 1.5–2 fold and the “increase of prostate content” value is 1.5–2 fold. Moreover, the “urinary excretion of free DOH, share of D/DA ingested” value in data set [8] (human subjects) was less than 1%. Moreover, in data set [9], the “absorption (AUC-oral dose vs. AUC-i.v.)” value was ~ 45%. Moreover, in [10] (equal moles by oral gavage), the “AUC of plasma DOH” value was 65012 ng·h/mL and the “AUC ratio, DOH group vs. D/DA group” value is recorded as ~ 2.4 fold. The “tmax of plasma DOH peak” value in [10] (oral gavage) is ~ 0.7 h.

On to `CC(C)=CC(=O)O[C@H]1Cc2cc3ccc(=O)oc3cc2OC1(C)C` [D, decursin], for which, in data set [3], the “conversion to DOH or metabolites by 2C19 in the absence of NADPH” value is “not able to convert” and the “average velocity of 2C19 in the first 10 minutes” value is 60 pmol D or DA per minute per pmol CYP. In addition, the “average velocity of 3A4 in the first 10 minutes” value in [4] is 4 pmol per minute per pmol CYP. Also, in data set [5], the “effect of NBN and ketoconazole together on metabolism by HLM” value was “additive manner”. Moreover, the “effect of 2C19 inhibitor NBN on metabolism by HLM” value in data set [5] (10 μM NBN, 1 mg/mL HLM) is reported as “retarded the disappearance of D”. Also, in data set [6] (1 hour after D/DA dose), the “increase of plasma level” value is 32 fold and the “increase of prostate content” value amounted to 61 fold. For the same compound, in data set [6] (2 hours after D/DA dose), the “increase of plasma level” value is listed as 26 fold and the “increase of prostate content” value amounted to 61 fold.
